In ChEMBL document CHEMBL5543163, “Druglike, 18F-labeled PET Tracers Targeting Fibroblast Activation Protein” (J Med Chem, 2024):

Columns and labels:
Dipeptidyl peptidase 8 = Dipeptidyl peptidase 8 (Homo sapiens, UniProt Q6V1X1); experiment: Inhibition of DPP8 (unknown origin)
[1] = Stability in CD1 mouse plasma assessed as drug degradation at 185 kBq measured upto 60 mins by radio-HPLC analysis; type: ADME, cell-free; details: 1 h
How it was run: (§1)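 Radiotracer was incubated at 37 °C for up to 60 min in PBS (0.01 M, pH 7.4) or in mouse plasma. Samples were deproteinized with an equal volume of cold ACN and centrifuged. The supernatant was analyzed by radio-HPLC with 30 s fractions γ-counted to give the intact fraction. Triplicates.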

[2] = Ratio of drug level in tumor to blood of female nude mouse harboring null mutation of CD1 antigen complex xenografted with human U-87 MG cells at 5 to 7.4 MBq, iv measured at 60 mins postinjection by gamma counter analysis; type: ADME, organism-based; details: tumour, 1 h, dose 5-7.4 MBq
How it was run: (§2)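 Subcutaneous U-87MG xenografts (5×10^6 cells in DPBS, hind flank) were grown in female CD1 nude mice to about 200 mm3. After tail-vein radiotracer injection and a 60 min dynamic PET scan, tissues were harvested at 60 min p.i. and γ-counted (%ID/g). Tumor-to-tissue ratios are means ± SD of individual ratios, n=4 per tracer.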

[3] = Stability in female nude mouse harboring null mutation of CD1 antigen complex assessed as drug degradation at 5.1 to 7.4 MBq, iv measured at 60 mins by radio-HPLC analysis; type: ADME, organism-based; details: 1 h, dose 5.1-7.4 MBq
How it was run: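 Female CD1 nude mice received 5.1–7.4 MBq i.v. EDTA blood collected at 15, 30 and 60 min p.i. (n=3 per time point) was centrifuged to plasma, deproteinized with cold ACN and centrifuged. The supernatant was analyzed by radio-HPLC with 30 s fractions γ-counted to give the percent intact tracer.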

[4] = Drug uptake in tumor of female nude mouse harboring null mutation of CD1 antigen complex xenografted with human U-87 MG cells with increased FAP positive tumor area at 5 to 7.4 MBq, iv measured after 60 mins by immunohistochemistry analysis; type: ADME, organism-based, Neoplasm; details: in vivo, 1 h, dose 5-7.4 MBq
[5] = Ratio of drug level in tumor to small intestine of female nude mouse harboring null mutation of CD1 antigen complex xenografted with human U-87 MG cells at 5 to 7.4 MBq, iv measured at 60 mins postinjection by gamma counter analysis; type: ADME, organism-based; details: in vivo, 1 h, dose 5-7.4 MBq; how it was run: as §2
[6] = Drug uptake in intestine of female nude mouse harboring null mutation of CD1 antigen complex at 5.1 to 7.4 MBq, iv measured after 15 to 60 mins by gamma counter analysis; type: ADME, organism-based; details: in vivo, dose lower 5.1 MBq, time lower 15 min, dose upper 7.4 MBq, time upper 60 min
How it was run: (§3)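 Female CD1 nude mice, 6–8 weeks old (20–25 g), received the radiotracer through the lateral tail vein. At 15, 30 and 60 min p.i. (n = 3 per time point) blood was drawn by cardiac puncture and the animals were euthanized. Organs were excised, weighed and γ-counted. Uptake is expressed as %ID/g.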

[7] = Stability in PBS assessed as compound remaining at 185 kBq measured upto 60 mins by radio-HPLC analysis; type: physicochemical; details: read-out: Stability; how it was run: as §1
[8] = Stability in PBS assessed as drug degradation at 185 kBq measured upto 60 mins by radio-HPLC analysis; type: physicochemical; details: buffer, 1 h; how it was run: as §1
[9] = Drug uptake in tumor of female nude mouse harboring null mutation of CD1 antigen complex xenografted with human U-87 MG cells at 5 to 7.4 MBq, iv measured at 60 mins by PET/CT analysis; type: ADME, organism-based, Neoplasm; details: in vivo, 1 h, dose 5-7.4 MBq
How it was run: (§4)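 U-87MG xenografts (5×10^6 cells, subcutaneous flank) were grown in female CD1 nude mice to about 200 mm3. Dynamic whole-body PET over 60 min p.i. was followed by CT. Images were reconstructed with OSEM 3D and expressed as %ID/mL to give time-activity curves. For blocking, the FAP inhibitor (5 mg/kg) was given via the tail vein 30 min before the tracer; n=4.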

[10] = Drug uptake in tumor of female nude mouse harboring null mutation of CD1 antigen complex xenografted with human U-87 MG cells at 5 to 7.4 MBq, iv measured after 60 mins by autoradiography; type: ADME, organism-based, Neoplasm; details: in vivo, 1 h, dose 5-7.4 MBq
How it was run: (§5)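 Right after imaging and γ-counting, tumors from HT29 or U-87MG xenografts were snap-frozen and embedded in OCT. Sections of 100 µm were exposed overnight to phosphor screens. Non-blocked tumors were compared with tumors from mice pre-injected with the FAP inhibitor.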

[11] = Drug uptake in tumor of female nude mouse harboring null mutation of CD1 antigen complex xenografted with human U-87 MG cells at 5 to 7.4 MBq, iv pretreated with (S)-N-(2-(2-cyano-4,4-difluoropyrrolidin-1-yl)-2-oxoethyl)quinoline-4-carboxamide for 30 mins followed by radioligand addition and measured measured after 60 mins by PET/CT analysis; type: ADME, organism-based, Neoplasm; details: in vivo, 1 h, dose 5-7.4 MBq; how it was run: as §4
[12] = Drug uptake in liver of female nude mouse harboring null mutation of CD1 antigen complex at 5.1 to 7.4 MBq, iv measured after 15 to 60 mins by gamma counter analysis; type: ADME, organism-based; details: in vivo, dose lower 5.1 MBq, time lower 15 min, dose upper 7.4 MBq, time upper 60 min; how it was run: as §3
[13] = Ratio of drug level in tumor to liver of female nude mouse harboring null mutation of CD1 antigen complex xenografted with human U-87 MG cells at 5 to 7.4 MBq, iv measured at 60 mins postinjection by gamma counter analysis; type: ADME, organism-based; details: in vivo, 1 h, dose 5-7.4 MBq; how it was run: as §2
[14] = Drug uptake in skull of female nude mouse harboring null mutation of CD1 antigen complex xenografted with human U-87 MG cells at 5 to 7.4 MBq, iv measured after 60 mins by gamma counter analysis; type: ADME, organism-based; details: in vivo, 1 h, dose 5-7.4 MBq
[15] = Stability in CD1 mouse plasma assessed as compound remaining at 185 kBq measured upto 60 mins by radio-HPLC analysis; type: ADME, cell-free; details: read-out: Stability; how it was run: as §1
[16] = Drug uptake in urinary bladder of female nude mouse harboring null mutation of CD1 antigen complex assessed as increase in renal excretion at 5.1 to 7.4 MBq, iv measured after 15 to 60 mins by gamma counter analysis; type: ADME, organism-based; details: in vivo, dose lower 5.1 MBq, time lower 15 min, dose upper 7.4 MBq, time upper 60 min; how it was run: as §3
[17] = Ratio of drug level in tumor to muscle of female nude mouse harboring null mutation of CD1 antigen complex xenografted with human U-87 MG cells at 5 to 7.4 MBq, iv measured at 60 mins postinjection by gamma counter analysis; type: ADME, organism-based; details: in vivo, 1 h, dose 5-7.4 MBq; how it was run: as §2
[18] = Drug uptake in tumor of female nude mouse harboring null mutation of CD1 antigen complex xenografted with FAP-negative human HT-29 cells at 5 to 7.4 MBq, iv measured after 60 mins by autoradiography; type: ADME, organism-based, Neoplasm; details: in vivo, 1 h, dose 5-7.4 MBq; how it was run: as §5
[19] = Drug uptake in bone structures of female nude mouse harboring null mutation of CD1 antigen complex xenografted with human U-87 MG cells at 5 to 7.4 MBq, iv measured after 60 mins by gamma counter analysis; type: ADME, organism-based, Bone element; details: in vivo, 1 h, dose 5-7.4 MBq
[20] = Drug uptake in tumor of female nude mouse harboring null mutation of CD1 antigen complex xenografted with human HT-29 cells with decreased FAP positive tumor area at 5 to 7.4 MBq, iv measured after 60 mins by immunohistochemistry analysis; type: ADME, organism-based, Neoplasm; details: in vivo, 1 h, dose 5-7.4 MBq
[21] = Drug uptake in kidney of female nude mouse harboring null mutation of CD1 antigen complex assessed as increase in renal excretion at 5.1 to 7.4 MBq, iv measured after 15 to 60 mins by gamma counter analysis; type: ADME, organism-based; details: in vivo, dose lower 5.1 MBq, time lower 15 min, dose upper 7.4 MBq, time upper 60 min; how it was run: as §3
[22] = Drug uptake in tumor of female nude mouse harboring null mutation of CD1 antigen complex xenografted with FAP-negative human HT-29 cells at 5 to 7.4 MBq, iv measured at 60 mins by PET/CT analysis; type: ADME, organism-based, Neoplasm; details: in vivo, 1 h, dose 5-7.4 MBq
How it was run: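 HT29 xenografts (10×10^6 cells, subcutaneous hind flank) were grown in female CD1 nude mice to about 200 mm3. After tail-vein injection of the tracer, dynamic PET over 60 min was followed by CT. Images were reconstructed with OSEM 3D and tumor uptake was expressed as %ID/mL from time-activity curves, n=4.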

[23] = Octanol/water partition coefficient, logD of compound at 74 kBq incubated for 2 mins by gamma counter method; type: physicochemical
How it was run: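 Octanol and PBS phases were mixed and vortexed for 2 min, then centrifuged at 3,000 rpm for 10 min. Aliquots of 0.5 mL from each phase were γ-counted and corrected for mass and density. LogD was taken as log10 of the octanol/PBS radioactivity ratio.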

Chain of Dipeptidyl peptidase 8 (Q6V1X1 whole entry): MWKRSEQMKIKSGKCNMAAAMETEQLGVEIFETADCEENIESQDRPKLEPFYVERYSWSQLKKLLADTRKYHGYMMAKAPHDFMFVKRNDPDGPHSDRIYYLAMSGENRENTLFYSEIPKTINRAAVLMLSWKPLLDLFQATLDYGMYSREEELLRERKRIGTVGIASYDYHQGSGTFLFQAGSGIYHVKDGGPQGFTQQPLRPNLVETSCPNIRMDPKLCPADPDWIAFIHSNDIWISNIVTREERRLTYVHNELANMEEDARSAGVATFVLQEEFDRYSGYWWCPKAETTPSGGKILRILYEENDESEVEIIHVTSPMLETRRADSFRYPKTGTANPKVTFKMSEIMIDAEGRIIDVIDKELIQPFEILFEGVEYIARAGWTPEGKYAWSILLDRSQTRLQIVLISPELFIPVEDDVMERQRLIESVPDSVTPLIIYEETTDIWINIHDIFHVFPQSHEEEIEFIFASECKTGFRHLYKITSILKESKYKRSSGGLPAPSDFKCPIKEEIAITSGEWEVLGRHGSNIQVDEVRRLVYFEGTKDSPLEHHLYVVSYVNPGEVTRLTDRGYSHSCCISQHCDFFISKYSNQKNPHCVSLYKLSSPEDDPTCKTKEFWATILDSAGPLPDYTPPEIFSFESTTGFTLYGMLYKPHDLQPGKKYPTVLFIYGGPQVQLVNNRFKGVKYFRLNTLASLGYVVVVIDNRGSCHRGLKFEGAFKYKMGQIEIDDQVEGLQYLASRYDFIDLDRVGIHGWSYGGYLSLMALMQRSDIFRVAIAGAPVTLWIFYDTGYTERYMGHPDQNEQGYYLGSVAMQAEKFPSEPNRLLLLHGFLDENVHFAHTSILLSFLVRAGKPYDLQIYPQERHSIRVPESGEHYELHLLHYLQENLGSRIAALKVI

## N#C[C@@H]1CC(F)(F)CN1C(=O)CNC(=O)c1ccnc2ccccc12
Dipeptidyl peptidase 8
  IC50: 4.7 µM

## COC(C[18F])COc1ccc2nccc(C(=O)NCC(=O)N3CC(F)(F)C[C@H]3C#N)c2c1 (some centres undefined)
[1]
  Stability: Stable
[2]
  Ratio: 5.01
[3]
  Stability: Unstable
[4]
  Drug uptake: Active
[5]
  Ratio: 0.22
[6]
  Drug uptake: Active
[7]
  remaining at 1 h, 185 kBq: > 70%
[8]
  Stability: Stable
[9]
  Drug uptake: < 3 %ID/ml
[10]
  Drug uptake: Active
[11]
  Drug uptake: Not Active
[12]
  Drug uptake: Active
[13]
  Ratio: 1.64
[14]
  Drug uptake: Active
[15]
  remaining at 1 h, 185 kBq: > 70%
[16]
  Drug uptake: Active
[17]
  Ratio: 6.48
[18]
  Drug uptake: Active
[19]
  Drug uptake: Active
[20]
  Drug uptake: Not Active
[21]
  Drug uptake: Active
[22]
  Drug uptake: 1.86 %ID/ml
[23]
  logD at 2 min: 0.77
